Legend:
[1] = molecular target: RAC-alpha serine/threonine-protein kinase (Homo sapiens, UniProt P31749); assay: Inhibition of AKT1
How it was run: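 AKT1 enzyme IC50 from the standard high-throughput AKT enzyme assay.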

[2] = Inhibition of AKT-mediated GSK3-beta phosphorylation in human BT474 cells by mechanistic assay; assay type: cell-based; settings: BT-474
How it was run: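 Cellular mechanistic assay in BT474 cells measuring inhibition of GSK3β phosphorylation, reported as IC50.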

[3] = molecular target: RAC-gamma serine/threonine-protein kinase (Homo sapiens, UniProt Q9Y243); assay: Inhibition of AKT3
BT-474 = assay: Cytotoxicity against human BT474 cells; assay type: functional, cell-based
How it was run: (§1)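 Inhibition of cell proliferation, reported as IC50. AKT-sensitive lines were BT474 and LNCaP; HFF was the non-tumour-derived line.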

LNCaP = assay: Cytotoxicity against human LNCAP cells; assay type: functional, cell-based; how it was run: as §1
HFF = assay: Cytotoxicity against human HFF cells; assay type: cell-based; how it was run: as §1
[4] = Cmax in rat at 2 mg/kg, iv after 24 hrs; assay type: ADME, organism-based; parameters: dose 2 mg/kg, route intravenous; settings: in vivo
How it was run: (§2)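 iv/po crossover pharmacokinetic study in conscious male rats, n = 3. Dosing was 2 mg/kg iv and 10 mg/kg po.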

[5] = Clearance in rat at 2 mg/kg, iv after 24 hrs; assay type: ADME, organism-based; parameters: dose 2 mg/kg, route intravenous; settings: in vivo; how it was run: as §2
[6] = Half life in rat at 2 mg/kg, iv after 24 hrs; assay type: ADME, organism-based; parameters: dose 2 mg/kg, route intravenous; settings: in vivo; how it was run: as §2
Rattus norvegicus [7] = assay: (§3) AUC (0 to t) in rat at 2 mg/kg, iv after 24 hrs; assay type: ADME, organism-based, Plasma; parameters: time < 24 hr, dose 2 mg/kg, route intravenous; settings: in vivo, 24 h; how it was run: as §2
[8] = Cmax in rat at 10 mg/kg, po after 24 hrs; assay type: ADME, organism-based; parameters: dose 10 mg/kg, route oral; settings: in vivo; how it was run: as §2
Rattus norvegicus [9] = assay: (§4) AUC (0 to t) in rat at 10 mg/kg, po after 24 hrs; assay type: ADME, organism-based, Plasma; parameters: time < 24 hr, dose 10 mg/kg, route oral; settings: in vivo, 24 h; how it was run: as §2
Rattus norvegicus [10] = assay: (§5) Oral bioavailability in rat at 10 mg/kg after 24 hrs; assay type: ADME, organism-based; settings: in vivo, 24 h; how it was run: as §2
[11] = as §3; assay type: ADME, organism-based, Plasma; parameters: time < 24 hr, dose 2 mg/kg, route intravenous; settings: plasma; how it was run: as §2
[12] = Half life in rat at 10 mg/kg, po after 24 hrs; assay type: ADME, organism-based; parameters: dose 10 mg/kg, route oral; settings: in vivo; how it was run: as §2
[13] = as §4; assay type: ADME, organism-based, Plasma; parameters: time < 24 hr, dose 10 mg/kg, route oral; settings: plasma; how it was run: as §2
[14] = as §5; assay type: ADME, organism-based; settings: in vivo; how it was run: as §2
Mus musculus = assay: Inhibition of GSK3-beta phosphorylation in human BT474 xenografted ip dosed mouse after 4 hrs administered once relative to control; assay type: functional, organism-based
How it was run: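 BT474 tumour-bearing xenograft mice received a single ip injection at 6.25, 12.5 or 25 mg/kg. Vehicle was 5% dextrose, pH 4.0. Tumours were harvested 4 h post-dose and pGSK3β levels compared with the vehicle group.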

[15] = molecular target: Protein kinase C alpha type (Homo sapiens, UniProt P17252); assay: Inhibition of PKCalpha
[16] = molecular target: Glycogen synthase kinase-3 beta (Homo sapiens, UniProt P49841); assay: Inhibition of GSK3-beta
[17] = molecular target: MAP kinase-activated protein kinase 2 (Homo sapiens, UniProt P49137); assay: Inhibition of MAPKAPK2
[18] = molecular target: Serine/threonine-protein kinase pim-1 (Homo sapiens, UniProt P11309); assay: Inhibition of PIM1
[19] = molecular target: Epidermal growth factor receptor (Homo sapiens, UniProt P00533)
Epidermal growth factor receptor, sequence (P00533 whole entry): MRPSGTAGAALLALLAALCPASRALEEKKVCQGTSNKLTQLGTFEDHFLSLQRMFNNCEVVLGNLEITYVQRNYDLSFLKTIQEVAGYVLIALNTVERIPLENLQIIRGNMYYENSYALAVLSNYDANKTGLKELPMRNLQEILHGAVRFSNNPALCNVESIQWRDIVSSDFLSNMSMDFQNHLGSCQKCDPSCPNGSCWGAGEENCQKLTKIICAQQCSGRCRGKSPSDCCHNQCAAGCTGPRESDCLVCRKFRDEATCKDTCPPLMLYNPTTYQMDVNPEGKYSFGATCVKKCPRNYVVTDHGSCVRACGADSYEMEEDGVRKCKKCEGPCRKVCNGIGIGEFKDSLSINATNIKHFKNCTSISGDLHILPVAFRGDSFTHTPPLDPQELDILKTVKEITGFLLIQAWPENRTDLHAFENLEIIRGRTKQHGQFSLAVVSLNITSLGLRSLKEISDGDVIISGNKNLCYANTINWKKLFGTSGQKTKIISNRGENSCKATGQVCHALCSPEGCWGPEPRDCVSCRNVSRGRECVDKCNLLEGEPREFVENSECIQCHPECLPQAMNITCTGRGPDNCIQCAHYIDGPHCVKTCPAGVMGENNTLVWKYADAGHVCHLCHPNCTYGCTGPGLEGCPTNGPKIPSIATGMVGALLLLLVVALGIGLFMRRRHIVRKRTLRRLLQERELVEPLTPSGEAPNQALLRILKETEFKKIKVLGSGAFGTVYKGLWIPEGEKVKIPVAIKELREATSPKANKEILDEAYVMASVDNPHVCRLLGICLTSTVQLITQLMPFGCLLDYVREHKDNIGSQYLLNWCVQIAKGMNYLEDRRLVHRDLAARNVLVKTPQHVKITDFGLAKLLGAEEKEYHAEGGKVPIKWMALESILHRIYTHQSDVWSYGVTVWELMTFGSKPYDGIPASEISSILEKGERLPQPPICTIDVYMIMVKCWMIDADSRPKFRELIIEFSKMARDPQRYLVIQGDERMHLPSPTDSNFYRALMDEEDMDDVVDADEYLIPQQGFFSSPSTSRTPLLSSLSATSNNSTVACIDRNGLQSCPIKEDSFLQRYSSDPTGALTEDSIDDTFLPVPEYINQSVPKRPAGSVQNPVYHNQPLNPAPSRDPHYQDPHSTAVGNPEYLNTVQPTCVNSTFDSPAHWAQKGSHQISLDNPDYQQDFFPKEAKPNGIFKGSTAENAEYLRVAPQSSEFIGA

RAC-alpha serine/threonine-protein kinase, sequence (P31749 whole entry): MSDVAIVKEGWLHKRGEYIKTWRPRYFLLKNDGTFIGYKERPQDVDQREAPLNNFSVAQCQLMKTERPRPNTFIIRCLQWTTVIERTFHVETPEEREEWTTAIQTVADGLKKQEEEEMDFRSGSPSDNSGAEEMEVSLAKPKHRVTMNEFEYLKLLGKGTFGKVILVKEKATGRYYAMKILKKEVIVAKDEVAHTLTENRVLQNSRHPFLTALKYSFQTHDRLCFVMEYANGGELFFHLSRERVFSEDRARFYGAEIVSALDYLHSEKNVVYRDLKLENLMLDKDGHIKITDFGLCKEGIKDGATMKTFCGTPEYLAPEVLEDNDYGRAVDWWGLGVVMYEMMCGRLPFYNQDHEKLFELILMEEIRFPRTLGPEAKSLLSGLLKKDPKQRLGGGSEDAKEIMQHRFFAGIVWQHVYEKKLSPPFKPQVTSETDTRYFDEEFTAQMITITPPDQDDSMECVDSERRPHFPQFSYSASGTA
RAC-gamma serine/threonine-protein kinase, sequence (Q9Y243 whole entry): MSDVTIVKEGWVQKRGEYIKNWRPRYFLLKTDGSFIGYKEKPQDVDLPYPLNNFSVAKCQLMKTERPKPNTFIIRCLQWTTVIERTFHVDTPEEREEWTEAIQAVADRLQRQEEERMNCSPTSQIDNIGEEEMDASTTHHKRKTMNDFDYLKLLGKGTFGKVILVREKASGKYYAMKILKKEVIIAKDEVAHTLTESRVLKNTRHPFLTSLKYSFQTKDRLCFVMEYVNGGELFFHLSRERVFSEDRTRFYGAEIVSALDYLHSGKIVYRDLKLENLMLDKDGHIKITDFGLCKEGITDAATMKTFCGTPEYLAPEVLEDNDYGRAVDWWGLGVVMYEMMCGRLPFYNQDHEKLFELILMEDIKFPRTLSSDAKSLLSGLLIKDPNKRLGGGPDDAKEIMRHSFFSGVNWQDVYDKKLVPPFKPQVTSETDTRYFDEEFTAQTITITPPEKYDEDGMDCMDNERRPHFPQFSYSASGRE
MAP kinase-activated protein kinase 2, sequence (P49137 whole entry): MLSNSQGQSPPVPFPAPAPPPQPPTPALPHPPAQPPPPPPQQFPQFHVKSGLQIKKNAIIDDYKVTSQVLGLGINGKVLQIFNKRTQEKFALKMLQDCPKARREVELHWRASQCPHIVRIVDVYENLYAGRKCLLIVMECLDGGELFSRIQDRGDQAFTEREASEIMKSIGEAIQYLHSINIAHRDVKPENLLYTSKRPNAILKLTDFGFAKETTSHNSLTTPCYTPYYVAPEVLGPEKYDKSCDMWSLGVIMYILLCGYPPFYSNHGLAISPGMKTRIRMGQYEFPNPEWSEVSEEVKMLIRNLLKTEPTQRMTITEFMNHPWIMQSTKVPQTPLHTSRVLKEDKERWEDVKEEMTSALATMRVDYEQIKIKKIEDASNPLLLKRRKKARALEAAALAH
Serine/threonine-protein kinase pim-1, sequence (P11309 whole entry): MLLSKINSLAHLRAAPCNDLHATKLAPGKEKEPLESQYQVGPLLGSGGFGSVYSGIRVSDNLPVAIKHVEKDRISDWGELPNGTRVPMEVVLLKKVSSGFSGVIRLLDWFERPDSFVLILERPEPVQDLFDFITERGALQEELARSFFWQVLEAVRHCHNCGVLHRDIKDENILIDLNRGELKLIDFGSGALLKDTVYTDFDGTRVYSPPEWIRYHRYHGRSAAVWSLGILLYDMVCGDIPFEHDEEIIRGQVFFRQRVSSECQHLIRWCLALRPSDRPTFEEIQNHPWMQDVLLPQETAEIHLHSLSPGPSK
Glycogen synthase kinase-3 beta, sequence (P49841 whole entry): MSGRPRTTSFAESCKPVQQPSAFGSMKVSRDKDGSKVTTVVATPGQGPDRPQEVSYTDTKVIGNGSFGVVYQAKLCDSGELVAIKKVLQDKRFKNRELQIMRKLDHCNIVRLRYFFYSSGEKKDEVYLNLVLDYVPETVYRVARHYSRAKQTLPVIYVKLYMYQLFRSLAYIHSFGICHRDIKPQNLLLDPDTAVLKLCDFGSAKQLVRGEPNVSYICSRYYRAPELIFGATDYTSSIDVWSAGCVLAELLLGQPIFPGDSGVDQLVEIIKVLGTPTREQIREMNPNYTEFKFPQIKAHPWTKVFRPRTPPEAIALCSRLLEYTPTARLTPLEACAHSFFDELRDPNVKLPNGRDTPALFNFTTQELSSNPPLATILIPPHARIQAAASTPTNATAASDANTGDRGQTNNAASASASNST

IC50 [1]	Ki [1]	IC50 [2]	IC50 [3]	SMILES	IC50 (BT-474)	IC50 (LNCaP)	IC50 (HFF)	further results
63 nM	–	2500 nM	–	NCC(NC(=O)c1cc(-c2cn[nH]c2)c(-c2ccnc3[nH]ccc23)s1)c1ccccc1 (stereo unspecified)	–	–	–	–
63 nM	–	6000 nM	–	NCC(NC(=O)c1cc(-c2cccnc2)c(-c2ccnc3[nH]ccc23)s1)c1ccccc1 (stereo unspecified)	–	–	–	–
3 nM	0.05 nM	50 nM	2 nM	NC[C@H](Cc1ccccc1C(F)(F)F)NC(=O)c1cc(Br)c(-c2ccnc3[nH]ccc23)s1	60 nM	24 nM	730 nM	–
3 nM	–	780 nM	–	CNCC(NC(=O)c1cc(Br)c(-c2ccnc3[nH]ccc23)s1)c1ccccc1 (stereo unspecified)	–	–	–	–
6 nM	–	800 nM	–	NCC(NC(=O)c1cc(C2CC2)c(-c2ccnc3[nH]ccc23)s1)c1ccccc1 (stereo unspecified)	–	–	–	–
50 nM	–	10000 nM	–	NCC(NC(=O)c1cc(-c2ccccc2)c(-c2ccnc3[nH]ccc23)s1)c1ccccc1 (stereo unspecified)	–	–	–	–
10 nM	–	2100 nM	–	CC(C)NCC(Cc1ccccc1)NC(=O)c1cc(Br)c(-c2ccnc3[nH]ccc23)s1 (stereo unspecified)	–	–	–	–
4 nM	–	1100 nM	–	CCNCC(Cc1ccccc1)NC(=O)c1cc(Br)c(-c2ccnc3[nH]ccc23)s1 (stereo unspecified)	–	–	–	–
3 nM	–	560 nM	–	NCC(C(=O)Nc1ccc(-c2ccnc3[nH]ccc23)s1)c1ccccc1 (stereo unspecified)	–	–	–	–
250 nM	–	> 10000 nM	–	NCC(CNc1ccc(-c2ccnc3[nH]ccc23)s1)c1ccccc1 (stereo unspecified)	–	–	–	–
1 nM	0.03 nM	90 nM	–	NC[C@H](Cc1cccc(F)c1)NC(=O)c1cc(Br)c(-c2ccnc3[nH]ccc23)s1	240 nM	18 nM	260 nM	Activity (Mus musculus): Dose-dependent effect; IC50 [15]: 40 nM; IC50 [16]: 20000 nM; IC50 [17]: 2500 nM; IC50 [18]: 794 nM; IC50 [19]: 10000 nM
8 nM	–	120 nM	–	Cc1cc(C(=O)NC(CN)c2ccccc2)sc1-c1ccnc2[nH]ccc12 (stereo unspecified)	–	–	–	–
40 nM	–	> 10000 nM	–	NC(CNC(=O)c1cc(Br)c(-c2ccnc3[nH]ccc23)s1)c1ccccc1 (stereo unspecified)	–	–	–	–
25 nM	–	1100 nM	–	NCC(NC(=O)c1cc(-c2c[nH]c3ncccc23)cs1)c1ccccc1 (stereo unspecified)	–	–	–	–
25 nM	–	4700 nM	–	NCC(C(=O)Nc1cc(Br)c(-c2ccnc3[nH]ccc23)s1)c1ccccc1 (stereo unspecified)	–	–	–	–
1 nM	0.06 nM	100 nM	2 nM	NC[C@H](Cc1ccccc1)NC(=O)c1cc(Br)c(-c2ccnc3[nH]ccc23)s1	230 nM	21 nM	90 nM	–
1 nM	–	220 nM	2 nM	NC[C@H](Cc1ccccc1F)NC(=O)c1cc(Br)c(-c2ccnc3[nH]ccc23)s1	120 nM	39 nM	260 nM	–

Continued, molecule first:

SMILES	IC50 [1]	Ki [1]	IC50 [2]	IC50 [3]	IC50 (BT-474)	IC50 (LNCaP)	IC50 (HFF)	further results
NCC(Cc1ccccc1)NC(=O)c1cc(Br)c(-c2ccnc3[nH]ccc23)s1 (racemic)	1 nM	0.04 nM	80 nM	3 nM	200 nM	45 nM	410 nM	Cmax [4]: 712 ng/mL; clearance [5]: 49 mL/min/kg; half-life [6]: 3.8 h; AUC (Rattus norvegicus [7]): 893 ng·h/mL; Cmax [8]: 248 ng/mL; AUC (Rattus norvegicus [9]): 664 ng·h/mL; F (Rattus norvegicus [10]): 38%
CNCC(Cc1ccccc1)NC(=O)c1cc(Br)c(-c2ccnc3[nH]ccc23)s1 (stereo unspecified)	2 nM	–	260 nM	–	–	–	–	–
NCC(NCc1ccc(-c2ccnc3[nH]ccc23)s1)c1ccccc1 (stereo unspecified)	100 nM	–	> 10000 nM	–	–	–	–	–
NCCC(NC(=O)c1cc(Br)c(-c2ccnc3[nH]ccc23)s1)c1ccccc1 (stereo unspecified)	8 nM	–	1500 nM	–	–	–	–	–
NCC(NC(=O)c1cc(-c2ccnc3[nH]ccc23)cs1)c1ccccc1 (stereo unspecified)	40 nM	–	1000 nM	–	–	–	–	–
CN(C)CC(NC(=O)c1cc(Br)c(-c2ccnc3[nH]ccc23)s1)c1ccccc1 (stereo unspecified)	20 nM	–	> 10000 nM	–	–	–	–	–
NCC(NC(=O)c1cc(Br)c(-c2ccnc3[nH]ccc23)s1)c1ccccc1 (racemic)	8 nM	20 nM	500 nM	20 nM	4000 nM	750 nM	1200 nM	Cmax [4]: 1800 ng/mL; clearance [5]: 16.7 mL/min/kg; half-life [6]: 3.6 h; AUC(0-t) at 24 h [11]: 3250 ng·h/mL; Cmax [8]: 550 ng/mL; half-life [12]: 4.1 h; AUC(0-t) at 24 h [13]: 3400 ng·h/mL; bioavailability [14]: 32%
NC[C@H](Cc1cccc(C(F)(F)F)c1)NC(=O)c1cc(Br)c(-c2ccnc3[nH]ccc23)s1	1 nM	0.1 nM	170 nM	1 nM	60 nM	78 nM	530 nM	–
NCCNC(=O)c1cc(Br)c(-c2ccnc3[nH]ccc23)s1	158 nM	–	> 10000 nM	–	–	–	–	–
NC[C@H](Cc1ccc(F)cc1)NC(=O)c1cc(Br)c(-c2ccnc3[nH]ccc23)s1	1 nM	0.06 nM	180 nM	2 nM	500 nM	66 nM	490 nM	–
NC[C@@H](Cc1ccccc1)NC(=O)c1cc(Br)c(-c2ccnc3[nH]ccc23)s1	32 nM	20 nM	6000 nM	40 nM	4500 nM	2700 nM	1900 nM	–
NCCCC(NC(=O)c1cc(Br)c(-c2ccnc3[nH]ccc23)s1)c1ccccc1 (stereo unspecified)	20 nM	–	4800 nM	–	–	–	–	–
NCC(NC(=O)c1ccc(-c2c[nH]c3ncccc23)s1)c1ccccc1 (stereo unspecified)	16 nM	–	240 nM	–	–	–	–	–
NC[C@H](Cc1ccncc1)NC(=O)c1cc(Br)c(-c2ccnc3[nH]ccc23)s1	–	2 nM	1900 nM	–	2300 nM	750 nM	3600 nM	–
NCC(NC(=O)c1ccc(-c2ccnc3[nH]ccc23)s1)c1ccccc1 (stereo unspecified)	6 nM	–	190 nM	–	–	–	–	–
NC[C@H](Cc1ccc(C(F)(F)F)cc1)NC(=O)c1cc(Br)c(-c2ccnc3[nH]ccc23)s1	2 nM	2 nM	2000 nM	3 nM	1200 nM	440 nM	1300 nM	–
COc1ccc(C[C@@H](CN)NC(=O)c2cc(Br)c(-c3ccnc4[nH]ccc34)s2)cc1	3 nM	5 nM	1000 nM	2 nM	1900 nM	720 nM	890 nM	–
NC[C@H](CC1CCCCC1)NC(=O)c1cc(Br)c(-c2ccnc3[nH]ccc23)s1	1 nM	0.79 nM	1900 nM	3 nM	2600 nM	440 nM	–	–
